Measured values taken from ChEMBL document CHEMBL2384986, “Re-evolution of the 2-phenylquinolines: ligand-based design, synthesis, and biological evaluation of a potent new class of Staphylococcus aureus NorA efflux pump inhibitors to combat antimicrobial resistance” (J Med Chem, 2013).
Active and inactive are the calls of the source. No cut-off for these calls is given here.

Columns and labels:
[1] = molecular target: T1, Quinolone resistance protein NorA (Staphylococcus aureus) (UniProt P0A0J7); experiment: Inhibition of NorA in Staphylococcus aureus 1199B harboring grlA A116E mutant assessed as inhibition of ethidium bromide efflux at 50 uM measured for 5 mins by fluorometric analysis relative to control
T1 sequence (whole entry): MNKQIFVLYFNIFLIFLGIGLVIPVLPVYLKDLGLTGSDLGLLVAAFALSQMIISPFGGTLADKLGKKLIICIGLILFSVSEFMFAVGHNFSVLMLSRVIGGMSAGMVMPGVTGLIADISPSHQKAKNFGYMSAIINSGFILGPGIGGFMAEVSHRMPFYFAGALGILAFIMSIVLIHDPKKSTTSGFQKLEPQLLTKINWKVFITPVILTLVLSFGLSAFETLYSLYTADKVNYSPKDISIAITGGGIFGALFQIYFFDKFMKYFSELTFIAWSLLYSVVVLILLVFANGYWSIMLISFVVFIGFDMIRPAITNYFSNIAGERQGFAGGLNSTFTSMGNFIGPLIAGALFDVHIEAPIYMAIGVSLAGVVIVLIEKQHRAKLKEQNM
Method in brief: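 EtBr loss from SA-1199B (norA overexpressing, GrlA A116E) measured fluorometrically with inhibitor at 50 μM, compared with no-inhibitor control. Read-out is mean total efflux over a 5 min time course, expressed as percent reduction in efflux. Usually run in duplicate.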

[2] = tested on: Staphylococcus aureus; experiment: Reduction of ciprofloxacin MIC in norA-deficient Staphylococcus aureus K1902 at 0.78 to 100 ug/mL; assay type: functional, organism-based
Method in brief: (§1)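 Ciprofloxacin MIC determined by CLSI broth microdilution, alone and combined with scalar dilutions of freshly prepared test compound; checkerboard combination format. Strains: ATCC 25923 (wild type), SA-1199 (norA wt), SA-1199B (norA overexpressing, GrlA A116E), SA-K2378 (norA on multicopy pCU1) and SA-K1902 (norA-deleted).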

[3] = tested on: Staphylococcus aureus; experiment: Reduction of ethidium bromide MIC in mepA-deficient Staphylococcus aureus K2885 at 0.78 to 100 ug/mL; assay type: functional, organism-based
Method in brief: (§2)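 The strains are norA-deleted S. aureus carrying pALC2073-mepA (K2886) or the empty pALC2073 vector (K2885). Cloned genes are under a xyl/tetO promoter, induced by 0.05 μg/mL tetracycline, which was present in all experiments with these strains. EtBr MICs were determined by CLSI microdilution, with and without test compound.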

[4] = tested on: Staphylococcus aureus; experiment: Antibacterial activity against Staphylococcus aureus 1199 harboring wild type norA assessed as growth inhibition by microdilution method
[5] = tested on: Staphylococcus aureus; experiment: Inhibition of MepA in Staphylococcus aureus K2886 assessed as reduction of ethidium bromide MIC at 0.78 to 100 ug/mL; method in brief: as §2
[6] = tested on: Staphylococcus aureus; experiment: Antibacterial activity against wild type Staphylococcus aureus ATCC 25923 assessed as growth inhibition by microdilution method; assay type: functional
Method in brief: (§3)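 Broth microdilution MIC determination following CLSI guidelines. Strains: wild-type ATCC 25923 and SA-K1902 (norA−). Intrinsic activity was tested up to a top concentration of 100 μg/mL.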

[7] = molecular target: T1, Quinolone resistance protein NorA (Staphylococcus aureus); experiment: Inhibition of wild type NorA in Staphylococcus aureus 1199 assessed as reduction of ciprofloxacin MIC at 0.78 to 100 ug/mL; method in brief: as §1
[8] = molecular target: T1, Quinolone resistance protein NorA (Staphylococcus aureus); experiment: Inhibition of NorA in Staphylococcus aureus ATCC 25923 assessed as reduction of ciprofloxacin MIC at 0.78 to 100 ug/mL; method in brief: as §1
[9] = tested on: Staphylococcus aureus; experiment: Antibacterial activity against norA-deficient Staphylococcus aureus K1902 assessed as growth inhibition by microdilution method; assay type: functional; method in brief: as §3
[10] = tested on: Staphylococcus aureus; experiment: Antibacterial activity against Staphylococcus aureus K2378 overexpressing norA assessed as growth inhibition by microdilution method; assay type: functional
Method in brief: (§4)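 Broth microdilution MIC per CLSI guidelines for intrinsic antistaphylococcal activity; highest concentration tested 100 μg/mL. SA-1199 is the norA wild-type parent, SA-1199B overexpresses norA and carries GrlA A116E, and SA-K2378 overexpresses norA from multicopy plasmid pCU1 in the norA-deleted SA-K1902 background.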

[11] = tested on: Staphylococcus aureus; experiment: Antibacterial activity against Staphylococcus aureus 1199B overexpressing NorA and grlA A116E mutant assessed as growth inhibition by microdilution method; assay type: functional; method in brief: as §4
[12] = molecular target: T1, Quinolone resistance protein NorA (Staphylococcus aureus); experiment: Inhibition of NorA in Staphylococcus aureus K2378 assessed as reduction of ciprofloxacin MIC at 0.78 to 100 ug/mL relative to control; method in brief: as §1
[13] = molecular target: Quinolone resistance protein NorA (Staphylococcus aureus, UniProt P0A0J7); experiment: Inhibition of NorA in Staphylococcus aureus 1199B harboring grlA A116E mutant assessed as inhibition of ethidium bromide efflux measured for 5 mins by fluorometric analysis
Method in brief: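 Fluorometric EtBr efflux assay in SA-1199B (norA overexpressing, GrlA A116E) over a 5 min time course, compared with no-inhibitor control. Increasing inhibitor concentrations were tested, and IC50 was read by inspection of the dose-response plots. Usually run in duplicate.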

Row | SMILES | inhibition [1] | Activity [2] | Activity [3] | MIC [4] | inhibition [5] | MIC [6] | inhibition [7] | inhibition [8] | MIC [9] | MIC [10] | MIC [11] | fold change (FC) [12] | IC50 [13]
1 | CCCOc1ccc(-c2cc(OCCN3C(=O)c4ccccc4C3=O)c3ccccc3n2)cc1 | 8.3% | – | – | – | – | – | – | – | – | – | – | – | –
2 | CCCOc1ccc(-c2cc(OCCN(C(C)C)C(C)C)c3ccccc3n2)cc1 | 88.2% | inactive | inactive | > 100 µg/mL | Active | > 100 µg/mL | inactive | inactive | 100 µg/mL | > 100 µg/mL | > 200 µM | 4 | 8.3 µM
3 | CCCOc1ccc(-c2cc(OCCn3cccc3)c3ccccc3n2)cc1 | 4.1% | – | – | – | – | – | – | – | – | – | – | – | –
4 | CCCOc1ccc(-c2cc(OCCN3CCC4(CC3)OCCO4)c3ccccc3n2)cc1 | 80.4% | inactive | – | > 100 µg/mL | – | – | inactive | inactive | – | – | > 200 µM | 4 | 8.5 µM
5 | CCCOc1ccc(-c2cc(OCCC(C)C)c3ccccc3n2)cc1 | 33.2% | – | – | – | – | – | – | – | – | – | – | – | –
6 | CCCOc1ccc(-c2cc(OCCN)c3ccccc3n2)cc1 | 96.1% | – | – | – | – | – | – | – | – | – | > 310 µM | – | 9.3 µM
7 | CCCOc1ccc(-c2cc(OCCN3CCC(=O)CC3)c3ccccc3n2)cc1 | 71.7% | – | – | – | – | – | – | – | – | – | > 200 µM | – | –
8 | CCCOc1ccc(-c2cc(OC3CCCN(C)C3)c3ccccc3n2)cc1 (stereo unspecified) | 88.2% | inactive | – | > 100 µg/mL | – | – | inactive | inactive | – | – | > 200 µM | 4 | 8 µM
9 | O=C(O)c1cn(C2CC2)c2cc(N3CCNCC3)c(F)cc2c1=O [CIPROFLOXACIN] | – | – | – | 0.63 µg/mL | – | 0.31 µg/mL | – | – | 0.63 µg/mL | 2.5 µg/mL | – | – | –
10 | CCCOc1ccc(-c2cc(OCCN3CCN(Cc4ccccc4)CC3)c3ccccc3n2)cc1 | 81.2% | inactive | inactive | > 100 µg/mL | Active | > 100 µg/mL | inactive | inactive | > 100 µg/mL | > 100 µg/mL | > 200 µM | 4 | 3.8 µM
11 | CCCOc1ccc(-c2cc(OCCN3CCCC3)c3ccccc3n2)cc1 | 94.2% | – | – | – | – | – | – | – | – | – | > 200 µM | – | 9.3 µM
12 | CCCOc1ccc(-c2cc(OCCN3CCOCC3)c3ccccc3n2)cc1 | 86.9% | – | – | – | – | – | – | – | – | – | > 200 µM | – | 10.7 µM
13 | CCCOc1ccc(-c2cc(OCCN3CCN(C)CC3)c3ccccc3n2)cc1 | 91% | – | – | – | – | – | – | – | – | – | > 200 µM | – | 9.7 µM
14 | CCCOc1ccc(-c2cc(OC(C)CN(C)C)c3ccccc3n2)cc1 (racemic) | 86.2% | – | – | – | – | – | – | – | – | – | > 200 µM | – | 13.3 µM
15 | CCCOc1ccc(-c2cc(OCCN(CC)CC)c3ccccc3n2)cc1 | – | inactive | – | > 100 µg/mL | – | 100 µg/mL | inactive | inactive | 50 µg/mL | 50 µg/mL | > 200 µM | 4 | 8.9 µM
